Granule exo inh – LAMP-1 surface exposure blockers, TALL-104 cells – cell-based, flow cytometry, MLPCN library, primary screen; TALL-104 LAMP-1 surface exposure; cells stimulated with thapsigargin and PMA; inhibition, % at 10 µM; 360,000 tested, 0.66% active; AID 651702, 2012;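 active = inhibition above about 55%, limit read from the data; inconclusive = no clear call, values can overlap the other calls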
CendR NRP1 mod – modulators of CendR peptide binding to NRP-1, primary screen, biochemical, fluorescence polarization, uHTS; Neuropilin-1 (Homo sapiens), O14786; FAM-RPARPAR peptide binding to NRP-1; inhibition, % at 25 µM; 360,000 tested, 0.85% active; AID 602438, 2012;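 active = inhibition or corrected inhibition above about 18%, plus a signal ratio from 0.5 to 1.5, limit read from the data, passing the limit was not always enough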
Myeloid diff MLP – induction of myeloid progenitor differentiation, primary screen, cell-based, flow cytometry, MLPCN library | ER-HoxA9 myeloid progenitors, lysozyme-GFP differentiation | calls only at 10 µM | 360,000 tested, 1% active | AID 624256, 2012;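 active = normalized GFP-positive differentiation at or above the plate's own cutoff, the solvent-only control mean plus 3 SD; inconclusive = no clear call, values can overlap the other calls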;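 also: cells exposed to compound for four days before flow analysis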
ATG4B inhibitor – ATG4B protease inhibitors, primary screen, biochemical, fluorescence, uHTS. Cysteine protease ATG4B (Homo sapiens), Q9Y4P1. 340,000 tested, 0.51% active. inhibition, % at 8.33 µM. AID 504462, 2011. ATG4B cleavage of LC3-PLA2, NBD-HPC fluorescence, 1 h; in the data active = inhibition above about 40%
Target sequence (Q9Y4P1 whole entry, looked up): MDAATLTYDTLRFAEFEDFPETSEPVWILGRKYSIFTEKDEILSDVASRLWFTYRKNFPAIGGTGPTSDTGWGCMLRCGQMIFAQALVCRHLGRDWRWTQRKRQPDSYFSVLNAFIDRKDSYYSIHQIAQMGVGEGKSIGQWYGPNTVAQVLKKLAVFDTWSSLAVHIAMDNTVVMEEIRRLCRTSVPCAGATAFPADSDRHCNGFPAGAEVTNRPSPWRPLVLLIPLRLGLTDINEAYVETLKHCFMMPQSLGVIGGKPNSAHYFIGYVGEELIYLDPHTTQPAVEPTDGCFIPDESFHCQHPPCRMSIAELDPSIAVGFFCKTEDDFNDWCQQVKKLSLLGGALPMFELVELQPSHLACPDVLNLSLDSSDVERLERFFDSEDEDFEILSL
Arr AP2 block – inhibitors of beta-arrestin/AP2 binding, primary screen, biochemical, GPCR trafficking, flow cytometry; AID 504490, 2011; beta-arrestin 1 C-terminal peptide binding to AP2 beta2-adaptin appendage (human); FITC-arrestin peptide / GST-AP2 beads; AP2 beta2 appendage carries R879A mutation; 340,000 tested, 0.31% active; inhibition, % at 10 µM;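 active = inhibition above a set limit, near 3 SD of compounds lacking own fluorescence, cut at about 54% in these data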;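 also: plate controls were DMSO wells for no effect and 5 µM unlabelled arrestin peptide for full effect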
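System: GST-AP2 R879A glutathione beads. Medium: PBS with 0.05% Tween 20 and 0.1% BSA. Also added: FITC-arrestin peptide, 50 nM. Incubation: 12 min plus 1 h, RT. Measured by: high-throughput flow cytometry of beads, ex 488, em 535 nm. Evaluation: percent drop in bead-associated FITC signal.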
ABCB6 inh 2 – ABCB6 transporter inhibitors, primary screen, K562-ABCB6 cells, flow cytometry, MLPCN library. ATP-binding cassette sub-family B member 6 (Homo sapiens), Q9NP58. K562-ABCB6 porphyrin accumulation, 1 h; stronger effect = lower value. fluorescence ratio to DMSO, % at 10 µM. 360,000 tested, 0.19% active;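 active = fluorescence ratio to DMSO below 75%, the collection mean minus 3 SD; inconclusive = too few cells collected in the well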;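 also: signal is porphyrin accumulated inside mitochondria; 100% equals median channel fluorescence of DMSO control wells; lower ratio means ABCB6 inhibition with less porphyrin fluorescence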
Myeloid diff CP1 – inducers of myeloid progenitor differentiation, confirmation, cell-based, GFP/Mac1 flow cytometry, cherry pick 01; calls only; 2,300 tested, 2% active; ER-HoxA9 myeloid progenitors, GFP/Mac1 double-positive flow; shares compounds with Myeloid diff MLP;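 active = share of green or green-and-red cells above 9 and 9% in run 1 or 4 and 3% in run 2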
GFP autofluor – compound fluorescence in myeloid differentiation counter-screen | ER-HoxA9 myeloid progenitors, no estrogen, GFP autofluorescence flow cytometry; vehicle wells 0%, positive control 100% | fluorescence response, % (no concentration beside the values) | AID 651707 | shares compounds with Myeloid diff MLP | 2,300 tested, 7.4% active;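 active = over 5% cells positive for green fluorescent reporter, or over 2% positive for both it and APC stain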;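 also: range taken on the double positive population between DMSO and positive control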
An asterisk follows results filed as active; i = inactive; ? = inconclusive; . = no result shown; + = active, no number. Rows were chosen to be rich in hits. Some 3.3% of all compounds tested hit in one or more screens of this group.

SMILES	Granule exo inh	CendR NRP1 mod	Myeloid diff MLP	ATG4B inhibitor	Arr AP2 block	ABCB6 inh 2	Myeloid diff CP1	GFP autofluor
CCCCOC(=O)C(C#N)c1nc2ccccc2nc1N1CCN(Cc2ccc3c(c2)OCO3)CC1 (centres undefined)	-1	-12	+	2	-1	108	i	0
N#Cc1nc2ccccc2n1OCc1ccccc1	12	-3	i	.	.	100	.	.
Cc1cccc(N(C(=O)CNC(=O)c2cccs2)C(C(=O)NC2CCCC2)c2cccnc2)c1 (centres undefined)	3	-11	i	-5	9	100	i	0
N#Cc1cnc(Nc2ccc(F)cc2)nc1N	-4	7	i	-4	-2	97	.	.
CC(=O)Nc1ccc(C(=O)N2CCCC(c3cc(C(=O)NCc4ccc(F)cc4)no3)C2)cc1 (centres undefined)	-3	-4	i	.	.	105	.	.
Cc1ccccc1-n1nc(C)c(N=O)c1N	1	11	i	-10	-5	97	.	.
COc1ccc(/C=C\C(=O)c2c(O)ccc3c(C)cc(=O)oc23)cc1OC	4	-2	i	4	4	100	i	0
CC(/C=C/c1ccc(N(C)C)cc1)=N/N=C1/NC(=O)CC(C(=O)Nc2ccc(Cl)cc2)S1 (centres undefined)	6	-111	+	28	21	117	i	0
CCCCCN(C(=O)NC(=O)Nn1cnnc1)S(C)(=O)=O	-3	4	+	3	3	102	i	0
CCN1CCN(C(=O)Nc2ccccc2OC)CC1	2	0	i	-8	19	100	.	.
CCS(=O)(=O)N1CCC(C(=O)O)CC1	0	6	i	-3	2	101	.	.
C/C(=N\Nc1c([N+](=O)[O-])c(C)nn1C)c1ccc(F)cc1F	3	2	i	8	-20	98	.	.
COc1cc(NC(=O)c2cc(S(=O)(=O)N3CCCCC3)ccc2N2CCOCC2)cc(OC)c1	-2	-4	+	-2	6	96	i	2
Cc1ccc(S(=O)(=O)N2C3CC(c4ccccc4)N(S(=O)(=O)c4ccccc4Cl)CC3C(=O)C[C@H]2c2ccccc2)cc1 (some centres undefined)	-1	3	i	.	.	.	.	.
Cc1cc(C)c(S(=O)(=O)NC2CC(C)(C)NC(C)(C)C2)cc1C	-1	1	+	4	12	104	i	0
CCn1c(Sc2ccc([N+](=O)[O-])cn2)nnc1-c1ccco1	2	9	i	5	-8	99	i	0
O=C(NCc1ccccc1)C12CN(Cc3ccccc3)CC1C(c1cccc([N+](=O)[O-])c1)=NO2 (centres undefined)	6	7	i	2	-2	100	i	0
CCCOc1ccc(N2C(=O)CC(S/C(N)=N/N=C(\C)c3cccs3)C2=O)cc1 (centres undefined)	-4	-6	i	-5	11	87	i	0
Cc1ccc(C(=O)/C=C/c2ccc(-c3ccccc3[N+](=O)[O-])o2)cc1	48	0	.	3	22	118	i	0
COc1ccccc1OCC(=O)NCC1CCCN(Cc2cnn(C(C)C)c2)C1 (centres undefined)	0	-4	i	0	39	90	.	.
COc1ccc(NC(=O)CN(C)C(=O)CSc2nc3ccccc3s2)cc1	6	-99	i	-5	-12	94	i	0
CCCCN1C(=O)c2ccc(C(=O)NC3(C)CCS(=O)(=O)C3)cc2C1=O (centres undefined)	0	6	+	-5	-13	119	i	0
O=C(Nc1nc2cc(Cl)ccc2s1)C1CCCN(S(=O)(=O)c2cccc3cccnc23)C1 (centres undefined)	-3	-1	i	-18	-5	100	.	.
COC(=O)CN1C(=O)C2(OCCCO2)c2cc(Br)ccc21	-3	-10	i	-2	9	103	i	1
Cc1ccc(O)c(NC(=O)CSc2n[nH]c(C)c2[N+](=O)[O-])c1	1	0	i	3	-4	85	.	.
SMILES	Granule exo inh	CendR NRP1 mod	Myeloid diff MLP	ATG4B inhibitor	Arr AP2 block	ABCB6 inh 2	Myeloid diff CP1	GFP autofluor
Cc1ccc(CNc2ccccc2C(=O)O)s1	7	-7	i	4	41	103	.	.
O=C(NCC(c1cccs1)N1CCOCC1)c1ccc(OCc2ccccc2)cc1 (centres undefined)	-2	1	+	-8	6	100	i	0
COc1ccc(Cn2c(O)c(C=Nc3ccccc3C(=O)O)c3ccccc3c2=O)cc1	8	-93	i	17	17	100	.	.
CCOc1ccc(C(=O)C[n+]2ccc(C(=O)NCc3ccccc3)cc2)cc1	-1	-5	i	-3	-10	100	.	.
COc1ccc(-c2nc(NC(=O)C3CC(=O)N(Cc4ccco4)C3)sc2C)cc1 (centres undefined)	-7	12	i	-14	0	89	i	0
COc1cc2c(cc1OC)CN(CC(=O)NC(=O)NCc1ccccc1)CC2	-2	8	+	-1	-1	100	i	0
CCN(Cc1ccccc1)C(=O)c1cccc(S(=O)(=O)N2CCN(c3ccc(F)cc3)CC2)c1	5	2	i	-5	14	99	.	.
Cc1ccc2[nH]cc(CCNC(=O)C3CCCO3)c2c1 (centres undefined)	1	13	i	-2	6	92	.	.
Cc1cc(Nc2cccc([N+](=O)[O-])c2)c2ccccc2n1	6	2	i	-7	.	110	.	.
Cc1cc(Nc2cccc([N+](=O)[O-])c2)c2cccc(C)c2n1	4	3	i	0	13	96	.	.
COc1ccccc1NC(=S)NC1CCC(CC2CCC(NC(=S)Nc3ccccc3OC)CC2)CC1 (centres undefined)	27	-2	+	4	0	97	i	0
COc1ccc(CC(=O)Nc2ccc(S(=O)(=O)Nc3ncccn3)cc2)cc1	1	-21	+	0	8	100	i	1
